Experimental data taken from ChEMBL document CHEMBL1141667, “Synthesis and antimicrobial activities of 7-O-modified genistein derivatives” (2008).
Values after ≈ are worked out from the molar mass of the structure shown.

Key:
Format in all cases: functional
Pseudomonas fluorescens = assay: Antibacterial activity against Pseudomonas fluorescens after 24 hrs by MTT assay
How it was run: (§1)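 Broth microdilution MIC in MH medium. Compounds from a 50 mg/mL DMSO stock were serially diluted in medium. Inoculum was about 10⁵ cfu/mL, each concentration in triplicate, incubated at 37 °C for 24 h. MIC was read visually, then confirmed by adding PBS with 2 mg/mL MTT and incubating 4–5 h at room temperature. A compound-free medium control checked for any MTT effect on growth.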

Bacillus subtilis = assay: Antibacterial activity against Bacillus subtilis after 24 hrs by MTT assay; how it was run: as §1
Escherichia coli = assay: Antibacterial activity against Escherichia coli after 24 hrs by MTT assay; how it was run: as §1
Staphylococcus aureus = assay: Antibacterial activity against Staphylococcus aureus after 24 hrs by MTT assay; how it was run: as §1
Aspergillus niger = assay: Antifungal activity against Aspergillus niger after 48 hrs by MTT assay
How it was run: (§2)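 Antifungal MIC by microdilution in RPMI-1640 medium. Compounds came from a 50 mg/mL DMSO stock and were serially diluted. Inoculum was about 10⁵ cfu/mL, with triplicate wells per concentration, incubated at 37 °C for 48 h. MIC was judged visually, followed by PBS containing 2 mg/mL MTT for 4–5 h at room temperature for the colorimetric read. A compound-free control tested MTT interference.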

Candida albicans = assay: Antifungal activity against Candida albicans after 48 hrs by MTT assay; how it was run: as §2
Trichophyton rubrum = assay: Antifungal activity against Trichophyton rubrum after 48 hrs by MTT assay; how it was run: as §2

MIC (Pseudomonas fluorescens) | MIC (Bacillus subtilis) | MIC (Escherichia coli) | MIC (Staphylococcus aureus) | MIC (Aspergillus niger) | MIC (Candida albicans) | MIC (Trichophyton rubrum) | SMILES
47.5 µg/mL (≈ 120 µM) | > 50 µg/mL | > 50 µg/mL | 41.2 µg/mL (≈ 104 µM) | > 50 µg/mL | > 50 µg/mL | > 50 µg/mL | CCCN(CCC)CCOc1cc(O)c2c(=O)c(-c3ccc(O)cc3)coc2c1
23.1 µg/mL (≈ 58.4 µM) | 38.5 µg/mL (≈ 97.4 µM) | > 50 µg/mL | 23.7 µg/mL (≈ 59.9 µM) | > 50 µg/mL | > 50 µg/mL | 48.5 µg/mL (≈ 123 µM) | O=c1c(-c2ccc(O)cc2)coc2cc(OCCCCN3CCCC3)cc(O)c12
12 µg/mL (≈ 28.5 µM) | > 50 µg/mL | > 50 µg/mL | 35.3 µg/mL (≈ 83.8 µM) | > 50 µg/mL | > 50 µg/mL | > 50 µg/mL | O=c1c(-c2ccc(O)cc2)coc2cc(OCCCCNCc3ccco3)cc(O)c12
37.5 µg/mL (≈ 91.4 µM) | 15.5 µg/mL (≈ 37.8 µM) | > 50 µg/mL | 20.1 µg/mL (≈ 49 µM) | > 50 µg/mL | > 50 µg/mL | > 50 µg/mL | O=c1c(-c2ccc(O)cc2)coc2cc(OCCCCN3CCNCC3)cc(O)c12
45 µg/mL (≈ 109 µM) | 32 µg/mL (≈ 77.8 µM) | > 50 µg/mL | 15.3 µg/mL (≈ 37.2 µM) | > 50 µg/mL | > 50 µg/mL | > 50 µg/mL | CCCN(CCC)CCCOc1cc(O)c2c(=O)c(-c3ccc(O)cc3)coc2c1
> 50 µg/mL | > 50 µg/mL | > 50 µg/mL | > 50 µg/mL | > 50 µg/mL | > 50 µg/mL | > 50 µg/mL | O=c1c(-c2ccc(O)cc2)coc2cc(OCCCCn3ccnc3)cc(O)c12
18.5 µg/mL (≈ 42.1 µM) | > 50 µg/mL | > 50 µg/mL | 17.1 µg/mL (≈ 38.9 µM) | > 50 µg/mL | > 50 µg/mL | > 50 µg/mL | CCCCN(CCCC)CCCOc1cc(O)c2c(=O)c(-c3ccc(O)cc3)coc2c1
37.4 µg/mL (≈ 88.1 µM) | 30.3 µg/mL (≈ 71.4 µM) | > 50 µg/mL | 27.2 µg/mL (≈ 64.1 µM) | > 50 µg/mL | > 50 µg/mL | > 50 µg/mL | CN1CCN(CCCCOc2cc(O)c3c(=O)c(-c4ccc(O)cc4)coc3c2)CC1
> 50 µg/mL | > 50 µg/mL | > 50 µg/mL | > 50 µg/mL | > 50 µg/mL | > 50 µg/mL | > 50 µg/mL | O=c1c(-c2ccc(O)cc2)coc2cc(OCCCCBr)cc(O)c12
> 50 µg/mL | > 50 µg/mL | > 50 µg/mL | > 50 µg/mL | > 50 µg/mL | > 50 µg/mL | > 50 µg/mL | O=c1c(-c2ccc(O)cc2)coc2cc(OCCCCN3CCCCC3)cc(O)c12
19.5 µg/mL (≈ 45.8 µM) | 19.5 µg/mL (≈ 45.8 µM) | > 50 µg/mL | 10.5 µg/mL (≈ 24.7 µM) | > 50 µg/mL | > 50 µg/mL | > 50 µg/mL | CCCN(CCC)CCCCOc1cc(O)c2c(=O)c(-c3ccc(O)cc3)coc2c1
> 50 µg/mL | > 50 µg/mL | > 50 µg/mL | > 50 µg/mL | > 50 µg/mL | > 50 µg/mL | > 50 µg/mL | O=c1c(-c2ccc(O)cc2)coc2cc(OCCn3ccnc3)cc(O)c12
> 50 µg/mL | > 50 µg/mL | > 50 µg/mL | > 50 µg/mL | > 50 µg/mL | > 50 µg/mL | > 50 µg/mL | O=c1c(-c2ccc(O)cc2)coc2cc(OCCBr)cc(O)c12
> 50 µg/mL | > 50 µg/mL | > 50 µg/mL | > 50 µg/mL | > 50 µg/mL | > 50 µg/mL | > 50 µg/mL | O=c1c(-c2ccc(O)cc2)coc2cc(OCCCn3ccnc3)cc(O)c12
> 50 µg/mL | 35.5 µg/mL (≈ 86.3 µM) | > 50 µg/mL | 37.5 µg/mL (≈ 91.1 µM) | > 50 µg/mL | > 50 µg/mL | > 50 µg/mL | O=c1c(-c2ccc(O)cc2)coc2cc(OCCCCN3CCOCC3)cc(O)c12
37 µg/mL (≈ 87 µM) | 30 µg/mL (≈ 70.5 µM) | > 50 µg/mL | 32.8 µg/mL (≈ 77.1 µM) | 41.6 µg/mL (≈ 97.8 µM) | > 50 µg/mL | > 50 µg/mL | CCCCN(CCCC)CCOc1cc(O)c2c(=O)c(-c3ccc(O)cc3)coc2c1
20.5 µg/mL (≈ 53.7 µM) | 48.5 µg/mL (≈ 127 µM) | > 50 µg/mL | 18.5 µg/mL (≈ 48.5 µM) | 23.5 µg/mL (≈ 61.6 µM) | 20.5 µg/mL (≈ 53.7 µM) | 21.5 µg/mL (≈ 56.4 µM) | O=c1c(-c2ccc(O)cc2)coc2cc(OCCCN3CCCC3)cc(O)c12
> 50 µg/mL | > 50 µg/mL | > 50 µg/mL | > 50 µg/mL | > 50 µg/mL | > 50 µg/mL | > 50 µg/mL | O=c1c(-c2ccc(O)cc2)coc2cc(OCCCBr)cc(O)c12

More lines, now with the values behind:

SMILES | MIC (Pseudomonas fluorescens) | MIC (Bacillus subtilis) | MIC (Escherichia coli) | MIC (Staphylococcus aureus) | MIC (Aspergillus niger) | MIC (Candida albicans) | MIC (Trichophyton rubrum)
NC[C@H]1O[C@H](O[C@H]2[C@H](O)[C@@H](O[C@H]3O[C@H](CO)[C@@H](O)[C@H](N)[C@H]3O)[C@H](N)C[C@@H]2N)[C@H](O)[C@@H](O)[C@@H]1O [KANAMYCIN] | 3.9 µg/mL (≈ 8.05 µM) | 1 µg/mL (≈ 2.06 µM) | 3.9 µg/mL (≈ 8.05 µM) | 1 µg/mL (≈ 2.06 µM) |  |  | 
CN1CCN(CCCOc2cc(O)c3c(=O)c(-c4ccc(O)cc4)coc3c2)CC1 | > 50 µg/mL | 43 µg/mL (≈ 105 µM) | > 50 µg/mL | > 50 µg/mL | > 50 µg/mL | > 50 µg/mL | > 50 µg/mL
O=c1c(-c2ccc(O)cc2)coc2cc(O)cc(O)c12 [GENISTEIN] | > 50 µg/mL | > 50 µg/mL | > 50 µg/mL | > 50 µg/mL | > 50 µg/mL | > 50 µg/mL | > 50 µg/mL
O=c1c(-c2ccc(O)cc2)coc2cc(OCCn3cnc4ccccc43)cc(O)c12 | > 50 µg/mL | > 50 µg/mL | > 50 µg/mL | > 50 µg/mL | > 50 µg/mL | > 50 µg/mL | > 50 µg/mL
O=c1c(-c2ccc(O)cc2)coc2cc(OCCCN3CCNCC3)cc(O)c12 | > 50 µg/mL | > 50 µg/mL | > 50 µg/mL | 40 µg/mL (≈ 101 µM) | > 50 µg/mL | > 50 µg/mL | > 50 µg/mL
O=c1c(-c2ccc(O)cc2)coc2cc(OCCN3CCCC3)cc(O)c12 | 28.5 µg/mL (≈ 77.6 µM) | > 50 µg/mL | > 50 µg/mL | 49.6 µg/mL (≈ 135 µM) | 39.8 µg/mL (≈ 108 µM) | > 50 µg/mL | > 50 µg/mL
CC(=O)N1CCN(c2ccc(OCC3COC(Cn4ccnc4)(c4ccc(Cl)cc4Cl)O3)cc2)CC1 (stereo not given) [KETOCONAZOLE] |  |  |  |  | 7.8 µg/mL (≈ 14.7 µM) | 3.9 µg/mL (≈ 7.34 µM) | 3.9 µg/mL (≈ 7.34 µM)
O=c1c(-c2ccc(O)cc2)coc2cc(OCCCN3CCCCC3)cc(O)c12 | > 50 µg/mL | > 50 µg/mL | > 50 µg/mL | > 50 µg/mL | > 50 µg/mL | > 50 µg/mL | > 50 µg/mL
O=c1c(-c2ccc(O)cc2)coc2cc(OCCCN3CCOCC3)cc(O)c12 | > 50 µg/mL | > 50 µg/mL | > 50 µg/mL | > 50 µg/mL | > 50 µg/mL | > 50 µg/mL | > 50 µg/mL
O=c1c(-c2ccc(O)cc2)coc2cc(OCCNCc3ccco3)cc(O)c12 | > 50 µg/mL | > 50 µg/mL | > 50 µg/mL | > 50 µg/mL | > 50 µg/mL | > 50 µg/mL | > 50 µg/mL
CCCCN(CCCC)CCCCOc1cc(O)c2c(=O)c(-c3ccc(O)cc3)coc2c1 | 13.2 µg/mL (≈ 29.1 µM) | 3.7 µg/mL (≈ 8.16 µM) | > 50 µg/mL | 1.7 µg/mL (≈ 3.75 µM) | > 50 µg/mL | > 50 µg/mL | > 50 µg/mL
O=c1c(-c2ccc(O)cc2)coc2cc(OCCN3CCOCC3)cc(O)c12 | > 50 µg/mL | > 50 µg/mL | > 50 µg/mL | > 50 µg/mL | > 50 µg/mL | > 50 µg/mL | > 50 µg/mL
O=c1c(-c2ccc(O)cc2)coc2cc(OCCN3CCCCC3)cc(O)c12 | > 50 µg/mL | > 50 µg/mL | > 50 µg/mL | > 50 µg/mL | > 50 µg/mL | > 50 µg/mL | > 50 µg/mL
O=c1c(-c2ccc(O)cc2)coc2cc(OCCCNCc3ccco3)cc(O)c12 | 10.5 µg/mL (≈ 25.8 µM) | 12.5 µg/mL (≈ 30.7 µM) | > 50 µg/mL | 3.4 µg/mL (≈ 8.35 µM) | 45.5 µg/mL (≈ 112 µM) | > 50 µg/mL | > 50 µg/mL
O=c1c(-c2ccc(O)cc2)coc2cc(OCCCCn3cnc4ccccc43)cc(O)c12 | > 50 µg/mL | > 50 µg/mL | > 50 µg/mL | 21.3 µg/mL (≈ 48.1 µM) | > 50 µg/mL | > 50 µg/mL | > 50 µg/mL
O=c1c(-c2ccc(O)cc2)coc2cc(OCCN3CCNCC3)cc(O)c12 | 23.5 µg/mL (≈ 61.5 µM) | 47.5 µg/mL (≈ 124 µM) | > 50 µg/mL | 17.5 µg/mL (≈ 45.8 µM) | > 50 µg/mL | > 50 µg/mL | > 50 µg/mL
CN1CCN(CCOc2cc(O)c3c(=O)c(-c4ccc(O)cc4)coc3c2)CC1 | > 50 µg/mL | > 50 µg/mL | > 50 µg/mL | 35.5 µg/mL (≈ 89.5 µM) | > 50 µg/mL | > 50 µg/mL | > 50 µg/mL
O=c1c(-c2ccc(O)cc2)coc2cc(OCCCn3cnc4ccccc43)cc(O)c12 | > 50 µg/mL | > 50 µg/mL | > 50 µg/mL | > 50 µg/mL | > 50 µg/mL | > 50 µg/mL | > 50 µg/mL
